Screens deposited in PubChem BioAssay by The Scripps Research Institute Molecular Screening Center.
In the library only some 4.6% were active in any assay of this set; here they are far more common.
CHO parental Ca: signal in parental CHO cells, OX1R antagonist counter-screen; 0.63% of 330,000 active; inhibition, % at 5.6 µM; parental CHO-K1, ATP-induced calcium, Fluo-8 fluorescence;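 active means inhibition above that plate's mean sample inhibition plus 3 SD, cut at about 26% in these data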;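 further: 0% = ATP-challenged DMSO wells and 100% = DMSO wells without ATP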
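Measured by: calcium-sensitive Fluo-8 fluorescence / Test system: CHO parental line / Controls: ATP-challenged DMSO wells low, unchallenged DMSO wells high / Measure: % inhibition / Compound: single nominal dose of 5.6 µM per compound / Replicates: single well per compound, no replicates / Reagent: ATP as calcium-mobilizing challenge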
TAAR1 agonist: agonists of human TAAR1 | activation, % at 3 µM | 0.99% of 360,000 active | CHO RD-HGA16 TAAR1, Fluo-8 calcium fluorescence; vehicle wells 0%, saturating PEA agonist 100% | Q96RJ0;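 active means activation above the mean activation of all test compounds in the run plus 3 SD, cut at about 38% in these data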
Target sequence (Q96RJ0 whole entry, looked up): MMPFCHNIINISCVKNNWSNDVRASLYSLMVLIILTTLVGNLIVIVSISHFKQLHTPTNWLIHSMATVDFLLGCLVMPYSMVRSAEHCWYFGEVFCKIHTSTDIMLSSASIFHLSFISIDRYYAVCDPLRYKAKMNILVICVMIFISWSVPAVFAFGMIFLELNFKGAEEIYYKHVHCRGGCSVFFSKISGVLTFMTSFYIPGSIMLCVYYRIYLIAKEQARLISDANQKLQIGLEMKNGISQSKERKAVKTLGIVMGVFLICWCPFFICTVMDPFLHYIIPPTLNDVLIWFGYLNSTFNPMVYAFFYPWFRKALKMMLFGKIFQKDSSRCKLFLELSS
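Assay system – CHO-derived RD-HGA16 cells with stable Gα16 and human TAAR1 · Compound dosing – one-point dosing at 3 µM (nominal) · Incubation – 17-24 h seeding, 75 min 37 °C dye, 30 min RT · Measured by – kinetic Fluo-8 calcium fluorescence · Control set – DMSO vehicle as 0%, PEA at EC100 as 100% · Repeats – single well for each compound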
OX1R antag-1: OX1R (human) antagonism | 1.8% of 330,000 active | O43613 | AID 485270 | OX1R-expressing cells, FRET antagonist read-out | inhibition, % at 6.6 µM; in the data active means inhibition mostly above about 38%, no sharp cut-off; inactive means mostly below about 40%;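 further: 0% = agonist challenge alone and 100% = reference antagonist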
TAAR1 antag: antagonists of human TAAR1; Q96RJ0; CHO RD-HGA16 TAAR1, Fluo-8 calcium fluorescence, antagonist; inhibition, % at 3 µM; 1.5% of 360,000 active; AID 624466;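 active means inhibition above a per-plate cutoff, the mean inhibition of test compounds on that plate plus 3 SD, cut at about 49% in these data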;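 further: 0% = DMSO plus EC80 beta-PEA response and 100% = DMSO alone without agonist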
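Assay system: RD-HGA16 CHO cells with stable hTAAR1 and Gα16 / Reagent: EC80 β-phenethylamine stimulus / Doses: 3 µM, single point / Timing: dye loading 75 min at 37 °C, then 30 min room temperature / Measured by: Fluo-8 intracellular calcium dye fluorescence, real-time kinetic reads / Controls: vehicle wells and EC80 agonist wells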
OX1R antag-2: human HCRTR1 antagonism; O43613; CHO/OX1R cells, Fluo-8 calcium fluorescence, orexin A; inhibition, % at 5 µM; 0.43% of 330,000 active;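 active means inhibition above its plate's threshold, mean inhibition of all tested compounds on the plate plus 3 SD, cut at about 37% in these data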;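 further: 0% = orexin A challenge wells and 100% = SB-334867-A antagonist wells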
GPR7 antag: human neuropeptides B/W receptor 1 antagonism; 1.1% of 290,000 active; AID 1861; inhibition, % at 4.4 µM; P48145; GPR7-expressing cells, fluorescence antagonist assay; in the data active means inhibition above about 16%, passing the limit was not always enough;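 further: cells stimulated with the agonist NPW; 0% = agonist with vehicle and 100% = vehicle without agonist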
Target sequence (P48145 whole entry, looked up): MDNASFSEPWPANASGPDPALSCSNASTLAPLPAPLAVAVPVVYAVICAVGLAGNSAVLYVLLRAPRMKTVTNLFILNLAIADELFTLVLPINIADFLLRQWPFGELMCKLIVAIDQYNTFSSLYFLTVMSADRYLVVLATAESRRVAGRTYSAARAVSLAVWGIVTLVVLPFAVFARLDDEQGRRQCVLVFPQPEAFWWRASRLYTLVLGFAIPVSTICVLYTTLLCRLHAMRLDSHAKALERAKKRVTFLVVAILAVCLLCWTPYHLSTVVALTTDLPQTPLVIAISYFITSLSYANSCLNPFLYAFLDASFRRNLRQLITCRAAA
TAAR1 ag confirm: human TAAR1 agonism, confirmed. shares compounds with TAAR1 agonist. CHO RD-HGA16 TAAR1, Fluo-8 calcium fluorescence; scaled: DMSO 0%, maximal phenethylamine 100%. activation, % at 3 µM. 82% of 2,400 active;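 active means activation above a cutoff set at the run's mean compound activation plus 3 SD, cut at about 39% in these data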
Ga16 nonsel ag: nonselective agonism, TAAR1 counter-screen. shares compounds with TAAR1 agonist. AID 651787. 50% of 2,400 active. activation, % at 3 µM. CHO-Ga16 parental, Fluo-8 calcium fluorescence; normalized to maximal ATP response, DMSO zero;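 active means activation above the run cutoff, the mean activation over all tested wells plus 3 SD, cut at about 12% in these data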;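 further: 0% = DMSO wells and 100% = maximal ATP response on the peak over basal ratio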
TAAR1 desens: human TAAR1 agonist that also desensitizes the receptor; shares compounds with TAAR1 agonist; CHO RD-HGA16 hTAAR1, Fluo-8 calcium, beta-PEA response inhibition; inhibition, % at 3 µM; 46% of 2,400 active; AID 651951;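 active means inhibition above the run cutoff, the mean inhibition of all test compounds plus 3 SD, cut at about 49% in these data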;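 further: beta-PEA stimulus applied at its EC80; loss of beta-PEA calcium signal after compound pretreatment read as receptor desensitization; 0% = DMSO with beta-PEA at EC80 and 100% = DMSO alone without agonist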
Ga16 nonsel ant: counter-screen for TAAR1 agonists: nonselective Ga16 antagonists; shares compounds with TAAR1 agonist; 39% of 2,400 active; inhibition, % at 3 µM; CHO-Ga16 ATP-induced calcium, Fluo-8 fluorescence; AID 651952;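 active means inhibition above the plate's mean compound inhibition plus 3 SD, computed per plate, cut at about 22% in these data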;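 further: 0% = EC80 ATP with DMSO and 100% = DMSO wells without ATP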
* = called active by the depositor; · = no result given.

SMILES | CHO parental Ca | TAAR1 agonist | OX1R antag-1 | TAAR1 antag | OX1R antag-2 | GPR7 antag | TAAR1 ag confirm | Ga16 nonsel ag | TAAR1 desens | Ga16 nonsel ant
CCN(Cc1ccncc1)Cc1c(O)ccc2ccccc12 | · | 53* | · | -7 | · | -6 | 55* | 2 | 21 | 7
CC(Cc1cccs1)NC(=O)Nc1ccc(F)cc1 (centres undefined) | 1 | 49* | 24 | -3 | -2 | -2 | 82* | 2 | 21 | 1
O=C(Cc1ccc([N+](=O)[O-])cc1)N1CCc2ccccc2C1 | -12 | 55* | 25 | -4 | -38 | -6 | 74* | 7 | 24 | 6
COc1ccc(C2(C(=O)Nc3ccc(S(=O)(=O)Nc4nc(C)cc(C)n4)cc3)CCCC2)cc1OC | -10 | 1 | -2 | -18 | -13 | -2 | · | · | · | ·
O=C(CC1C(=O)NCCN1CC1CCCCC1)NCCc1ccc(F)cc1 (centres undefined) | -18 | 45* | 10 | -17 | -27 | 13 | 50* | 0 | 5 | 2
O=C(CCCCl)N1CCc2[nH]c3ccccc3c2C1 | · | 89* | · | 87* | · | · | 97* | 0 | 92* | 8
O=C(c1ccc(N2CCCCC2)c([N+](=O)[O-])c1)N1CCN(c2ccccn2)CC1 | -23 | -2 | 20 | 15 | -18 | -15 | · | · | · | ·
CC(=O)c1ccc(NC(=O)CCNC(=O)c2ccccc2Cl)cc1 | -7 | 0 | 15 | 7 | -11 | -20 | · | · | · | ·
COc1ccc(CCC(=O)Nc2ccc(S(=O)(=O)N3CCOCC3)cc2)cc1OC | · | 6 | · | -16 | · | · | · | · | · | ·
COc1cc(F)ccc1-c1cc(C(=O)Nc2ccc(NC(C)=O)cc2)[nH]n1 | · | 6 | · | 26 | · | · | · | · | · | ·
CCCOc1ccc(C(=O)NC(=S)NNC(=O)c2c(-c3ccccc3)noc2C)cc1 | 39* | 176* | -3 | 108* | 70* | -9 | 141* | 108* | 101* | 94*
CN(CCc1ccccc1)C(C(=O)Nc1ccc2c(c1)OCCO2)c1ccnc2ccccc12 (centres undefined) | · | 61* | · | 53* | · | · | 78* | 7 | 42 | 12
COc1ccc(C2CC(=O)C(c3cccc(F)c3)=CN2Cc2ccccc2)cc1 (centres undefined) | · | 1 | · | 23 | · | · | · | · | · | ·
CC(C)C[C@H]1CN=C(Nc2ccccc2)N1CCc1ccc(F)cc1 | 57* | 119* | 15 | 104* | 75* | · | 127* | 80* | 102* | 72*
N#Cc1nc(-c2ccc(Cl)cc2)oc1NCCc1ccccn1 | -2 | 45* | 8 | -10 | -13 | -4 | 8 | 7 | 22 | 16
O=C(CCC(=O)N/N=C/c1ccccc1O)NCc1ccccc1 | -5 | 42* | 20 | 20 | -15 | -10 | 57* | 0 | 35 | 4
COc1cccc(C(C(=O)NC2CCCC2)N2CCN(c3cc(C)nc4ccccc34)CC2)c1OC (centres undefined) | · | -1 | · | -19 | · | · | · | · | · | ·
O=C(c1ccco1)N1CCN(C(=O)N2CCCCC2)CC1 | 6 | 2 | 13 | 19 | -1 | -3 | · | · | · | ·
NC(=O)c1c(N)[nH]c(C(=O)c2ccccc2)c1-c1ccc2c(c1)OCO2 | · | 5 | · | -13 | · | · | · | · | · | ·
COC(=O)[C@]12C[C@H](CC(=O)N3CCN(C(=O)C4CC4)CC3)C(=O)N(CCC3=CCCCC3)C1=C[C@H](COCc1ccccc1)O[C@@H]2C | · | 0 | · | -4 | · | · | · | · | · | ·
Cc1cc2nc3n(c2cc1C)CC1CC(C(=O)NCCc2cccs2)N(C)C31 (centres undefined) | -8 | 101* | 23 | 69* | -8 | · | 81* | 2 | 71* | 8
c1ccc(C2CNCCc3ccccc32)cc1 (centres undefined) | 0 | 64* | 0 | 74* | -16 | -3 | 95* | 1 | 92* | 8
O=C(c1cccs1)N1C[C@H](O)[C@@H](n2cc(C3CC3)nn2)C[C@@H]1c1ccccc1 | · | 2 | · | -9 | · | · | · | · | · | ·
N#CC1(Nc2cccc(Br)c2)C(=O)Nc2ccccc21 (centres undefined) | -7 | 83* | 13 | 26 | -8 | -1 | 54* | 32* | 52* | 42*
O=C(O)c1ccc(-c2ccc(/C=N/Nc3ccc([N+](=O)[O-])cc3)o2)cc1 | 64* | 131* | -1 | 82* | 77* | -7 | 86* | 66* | 88* | 70*
SMILES | CHO parental Ca | TAAR1 agonist | OX1R antag-1 | TAAR1 antag | OX1R antag-2 | GPR7 antag | TAAR1 ag confirm | Ga16 nonsel ag | TAAR1 desens | Ga16 nonsel ant
Cc1nc(Nc2ccc(C(=O)O)cc2)sc1-c1ccccc1 | 2 | 62* | -8 | 31 | 13 | 18 | 71* | 63* | 61* | 44*
Cc1ccc(-n2cc(CNCCc3cscn3)c(-c3ccc(F)cc3)n2)cc1 | -26 | 46* | 14 | -10 | -17 | 6 | 57* | 6 | 13 | 7
CCOC(=O)c1c(C)[nH]c(C(=O)OCC(=O)Nc2ccc(Cl)cn2)c1C | -6 | 1 | 0 | 4 | -11 | · | · | · | · | ·
CC(=O)NNC(=S)NC(=O)C(c1ccccc1)c1ccccc1 | -16 | 49* | 13 | 19 | -18 | -2 | 28 | 20* | 27 | 25*
CCCCOC(=O)C1=C(C)NC(=O)NC1c1ccc([N+](=O)[O-])s1 (centres undefined) | -17 | 7 | 32 | -20 | -22 | -1 | · | · | · | ·
CC(Oc1ccc(C(=O)c2ccccc2)cc1)C(=O)Nc1ccc(S(N)(=O)=O)cc1 (centres undefined) | 15 | 74* | 5 | 29 | 24 | 9 | 61* | 31* | 47 | 36*
CCCCCCCCN1C(=O)[C@@H](CC(=O)NCc2cccs2)C[C@@]2(C(=O)OC)C1=C[C@H](C1CCCC1)O[C@@H]2C | · | -1 | · | -12 | · | · | · | · | · | ·
O=c1cc(N2CCc3ccccc3C2)[nH]c(=O)n1-c1ccccc1Cl | -10 | 79* | -6 | 27 | -21 | -6 | 62* | 4 | 2 | 12
COc1ccc(C(C(=O)NC2CCCCC2)N(C(=O)c2sc(C)nc2C)c2ccccc2C)cc1 (centres undefined) | -14 | 13 | 16 | 45 | -8 | -8 | · | · | · | ·
Cc1ccccc1C(=O)N[C@H](C(=O)N1CCC[C@H]1C(=O)NCCc1ccccc1Cl)c1ccccc1 | · | 53* | · | 41 | · | · | 75* | 3 | 79* | 11
CC(=O)N1CCC(C(=O)N2c3ccccc3N=C(c3ccc(C(F)(F)F)cc3)C2C(=O)NC(C)(C)C)CC1 (centres undefined) | · | 0 | · | -9 | · | · | · | · | · | ·
Cc1ccc(C(=O)Nc2ccc3c(c2)C(=O)N(CC2CCCO2)C3=O)cc1 (centres undefined) | -10 | 3 | 10 | -12 | 9 | -3 | · | · | · | ·
Cc1ccccc1OCCC(=O)OCC(=O)Nc1cc(S(=O)(=O)N2CCOCC2)ccc1Cl | -12 | 9 | 8 | -7 | -6 | -4 | · | · | · | ·
